This experiment deals with rat intestinal sucrase (Rattus norvegicus, UniProt P23739). Put plainly: Assay of sucrase inhibitory activity. The format is biochemical. In a few lines: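 Rat intestinal sucrase-isomaltase prepared by Dahlqvist's method. Enzyme preincubated 10 min at 37°C with test sample (25–200 µg/ml, maleate buffer pH 6.0); reaction started with 60 mM sucrose solution, stopped after 30 min with 3,5-dinitrosalicylic acid reagent, boiled 5 min, A540 read. % inhibition relative to untreated-enzyme control lacking sample; three experiments.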

What is called IC50 is the point on the concentration scale where inhibition reaches its midpoint. Lower therefore signals greater potency.

Chain of rat intestinal sucrase (P23739 whole entry): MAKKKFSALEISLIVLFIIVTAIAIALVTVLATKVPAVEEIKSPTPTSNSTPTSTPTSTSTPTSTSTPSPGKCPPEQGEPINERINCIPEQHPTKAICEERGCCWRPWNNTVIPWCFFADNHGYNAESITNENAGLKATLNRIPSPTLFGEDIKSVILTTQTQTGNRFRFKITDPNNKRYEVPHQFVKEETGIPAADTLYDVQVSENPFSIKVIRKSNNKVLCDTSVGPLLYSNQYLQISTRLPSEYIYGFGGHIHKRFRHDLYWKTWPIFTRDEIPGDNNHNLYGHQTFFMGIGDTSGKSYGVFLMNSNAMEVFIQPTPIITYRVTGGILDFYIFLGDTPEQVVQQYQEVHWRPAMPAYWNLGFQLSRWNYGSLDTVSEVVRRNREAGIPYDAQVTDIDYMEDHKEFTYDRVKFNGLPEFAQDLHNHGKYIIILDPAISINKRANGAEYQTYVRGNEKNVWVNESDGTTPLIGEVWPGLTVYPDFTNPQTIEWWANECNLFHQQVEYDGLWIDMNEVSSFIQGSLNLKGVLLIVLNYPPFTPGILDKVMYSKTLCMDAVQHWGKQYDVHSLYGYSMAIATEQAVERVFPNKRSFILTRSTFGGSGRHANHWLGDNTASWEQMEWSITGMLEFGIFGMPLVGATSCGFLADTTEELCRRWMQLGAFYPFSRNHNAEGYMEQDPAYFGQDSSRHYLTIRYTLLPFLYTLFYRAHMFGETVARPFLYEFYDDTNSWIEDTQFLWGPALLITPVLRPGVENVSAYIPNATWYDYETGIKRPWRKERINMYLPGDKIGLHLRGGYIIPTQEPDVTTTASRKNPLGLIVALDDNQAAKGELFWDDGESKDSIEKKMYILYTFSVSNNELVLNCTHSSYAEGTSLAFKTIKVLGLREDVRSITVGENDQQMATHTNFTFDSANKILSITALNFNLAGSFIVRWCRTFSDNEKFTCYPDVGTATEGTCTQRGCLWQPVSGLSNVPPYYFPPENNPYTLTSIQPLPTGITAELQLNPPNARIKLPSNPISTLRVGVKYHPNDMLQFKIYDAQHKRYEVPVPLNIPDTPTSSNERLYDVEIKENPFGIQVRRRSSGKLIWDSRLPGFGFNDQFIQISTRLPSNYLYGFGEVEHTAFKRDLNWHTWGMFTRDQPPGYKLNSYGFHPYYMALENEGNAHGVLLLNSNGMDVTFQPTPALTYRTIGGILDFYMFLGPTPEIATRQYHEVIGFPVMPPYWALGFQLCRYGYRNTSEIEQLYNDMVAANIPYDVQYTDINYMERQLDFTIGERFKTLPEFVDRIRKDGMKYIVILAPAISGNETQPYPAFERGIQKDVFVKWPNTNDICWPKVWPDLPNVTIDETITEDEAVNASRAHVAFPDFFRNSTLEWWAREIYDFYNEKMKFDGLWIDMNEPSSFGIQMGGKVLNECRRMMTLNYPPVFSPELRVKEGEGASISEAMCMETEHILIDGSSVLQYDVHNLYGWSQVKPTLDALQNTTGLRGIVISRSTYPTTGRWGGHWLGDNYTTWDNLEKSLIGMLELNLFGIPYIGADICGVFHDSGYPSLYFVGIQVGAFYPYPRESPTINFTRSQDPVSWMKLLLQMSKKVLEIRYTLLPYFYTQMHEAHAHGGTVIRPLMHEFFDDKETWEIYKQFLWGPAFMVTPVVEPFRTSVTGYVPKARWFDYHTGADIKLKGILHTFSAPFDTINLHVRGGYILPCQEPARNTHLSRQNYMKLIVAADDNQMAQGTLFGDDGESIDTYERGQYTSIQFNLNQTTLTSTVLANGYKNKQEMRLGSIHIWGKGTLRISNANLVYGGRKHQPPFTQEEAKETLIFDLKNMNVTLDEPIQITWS

As to `O=C1OC[C@H]2OC(=O)c3cc(O)c(O)c(O)c3-c3c(O)c(O)c(O)c4c3C(=O)O[C@H]([C@H]3OC(=O)c5c-4c(O)c(O)c(O)c5[C@H]3O)[C@@H]2OC(=O)c2cc(O)c(O)c(O)c2-c2c1cc(O)c(O)c2O` [Compound 4, castalagin], half-maximal inhibition (IC50) was put at 148 µM.

The compound `O=c1c(O[C@@H]2O[C@H](CO)[C@@H](O)[C@H](O)[C@H]2O)c(-c2ccc(O)c(O)c2)oc2cc(O)cc(O)c12` [Compound 5, quercetin-3-O-glucoside] had an IC50 of 194 µM. Regarding `O=C1O[C@H]2[C@H](O)[C@@H](CO)OC(O)[C@@H]2OC(=O)c2cc(O)c(O)c(O)c2-c2c1cc(O)c(O)c2O` (stereo partly drawn) [Compound 2, 2,3-hexahydroxydiphenoyl-(α/β)-D-^4C1-glucopyranose], the “sucrase inhibitory activity IC50” value (rat intestinal sucrase, in vitro) turned out to be 195.62 µg/mL. `O=c1c(O[C@@H]2O[C@@H](CO)[C@H](O)[C@H]2O)c(-c2ccc(O)c(O)c2)oc2cc(O)cc(O)c12` [Compound 3, avicularin] had an IC50 of 217 µM.

Source of the values: PMC4971946 (Pharmacognosy Magazine, 2016).
